How the values were obtained:
[1] = biological target: T1, Apoptosis regulator Bcl-2 (Homo sapiens, UniProt P10415); assay: Inhibition of 5-FAM-tagged Bid-BH3 peptide binding to Bcl2 (unknown origin) by fluorescence polarization assay; settings: read-out: Ki
Bcl-2-like protein 1 = Bcl-2-like protein 1 (Homo sapiens, UniProt Q07817); assay: Inhibition of 5-FAM-tagged Bid-BH3 peptide binding to Bcl-XL (unknown origin) by fluorescence polarization assay
Method in brief: (§1)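 Competitive fluorescence polarization in which compounds displace labelled Bid-BH3 peptide from the Bcl-2 family protein, read as a fall in mP. IC50 taken from mP versus concentration. Ki calculated from IC50, Kd, and the peptide and protein concentrations.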

[2] = biological target: Induced myeloid leukemia cell differentiation protein Mcl-1 (Homo sapiens, UniProt Q07820); assay: Inhibition of 5-FAM-tagged Bid-BH3 peptide binding to Mcl1 (unknown origin) by fluorescence polarization assay; method in brief: as §1
PC-3 = assay: Antiproliferative activity against human PC3 cells assessed as reduction in cell growth incubated for 48 hrs by MTT assay; type: functional, cell-based; settings: PC-3, 48 h
Method in brief: (§2)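 PC-3, Jurkat and K562 cells grown in RPMI 1640 with 10% FBS at 37°C, 5% CO2. Cells seeded at 2000-4000 per well and left 8 h before compound addition at a range of concentrations. Exposure 48 h, then 0.5% MTT solution for 4 h. Formazan dissolved in DMSO and absorbance read at 570 nm. IC50 derived from concentrations and inhibitory ratios.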

Jurkat [3] = assay: Antiproliferative activity against human Jurkat cells assessed as reduction in cell growth incubated for 48 hrs by MTT assay; type: functional, cell-based; method in brief: as §2
K562 = assay: Antiproliferative activity against human K562 cells assessed as reduction in cell growth incubated for 48 hrs by MTT assay; type: functional, cell-based; settings: K562, 48 h; method in brief: as §2
[4] = biological target: T1, Apoptosis regulator Bcl-2; assay: Potency index, ratio of Ki for WL276 to Ki for test compound for inhibition of 5-FAM-tagged Bid-BH3 peptide binding to Bcl2 (unknown origin) by fluorescence polarization assay
[5] = biological target: T1, Apoptosis regulator Bcl-2; assay: Potency index, ratio of Ki for UMI77 to Ki for test compound for inhibition of 5-FAM-tagged Bid-BH3 peptide binding to Bcl2 (unknown origin) by fluorescence polarization assay
Jurkat [6] = assay: Potency index, ratio of IC50 for WL276 to IC50 for test compound for antiproliferative activity against human Jurkat cells assessed as reduction in cell growth incubated for 48 hrs by MTT assay; type: functional
Jurkat [7] = assay: Induction of apoptosis in human Jurkat cells assessed as viable cells level at 20 uM incubated for 48 hrs by annexin-V/FITC and propidium iodide staining based flow cytometry (reference value: 86.5%); type: functional
Jurkat [8] = assay: Induction of apoptosis in human Jurkat cells assessed as early apoptotic cells level at 20 uM incubated for 48 hrs by annexin-V/FITC and propidium iodide staining based flow cytometry (reference value: 7.02%); type: functional
Jurkat [9] = assay: Induction of apoptosis in human Jurkat cells assessed as late apoptotic cells level at 20 uM incubated for 48 hrs by annexin-V/FITC and propidium iodide staining based flow cytometry (reference value: 6.29%); type: functional
Jurkat [10] = assay: Induction of apoptosis in human Jurkat cells assessed as necrotic cells level at 20 uM incubated for 48 hrs by annexin-V/FITC and propidium iodide staining based flow cytometry (reference value: 6.29%); type: functional
Jurkat [11] = assay: Induction of apoptosis in human Jurkat cells assessed as viable cells level at 40 uM incubated for 48 hrs by annexin-V/FITC and propidium iodide staining based flow cytometry (reference value: 86.5%); type: functional
Jurkat [12] = assay: Induction of apoptosis in human Jurkat cells assessed as early apoptotic cells level at 40 uM incubated for 48 hrs by annexin-V/FITC and propidium iodide staining based flow cytometry (reference value: 7.02%); type: functional
Jurkat [13] = assay: Induction of apoptosis in human Jurkat cells assessed as late apoptotic cells level at 40 uM incubated for 48 hrs by annexin-V/FITC and propidium iodide staining based flow cytometry (reference value: 6.29%); type: functional
Jurkat [14] = assay: Induction of apoptosis in human Jurkat cells assessed as necrotic cells level at 40 uM incubated for 48 hrs by annexin-V/FITC and propidium iodide staining based flow cytometry (reference value: 6.29%); type: functional
Jurkat [15] = assay: Induction of apoptosis in human Jurkat cells incubated for 48 hrs by annexin-V/FITC and propidium iodide staining based flow cytometry; type: functional, cell-based

T1 sequence (P10415 whole entry): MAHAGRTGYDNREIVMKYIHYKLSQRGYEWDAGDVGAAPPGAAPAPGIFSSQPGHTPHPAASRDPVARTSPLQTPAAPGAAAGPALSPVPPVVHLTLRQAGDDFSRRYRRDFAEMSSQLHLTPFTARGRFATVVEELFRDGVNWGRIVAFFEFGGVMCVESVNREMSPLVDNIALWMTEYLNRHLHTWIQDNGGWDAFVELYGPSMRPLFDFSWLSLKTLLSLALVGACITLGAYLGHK
Bcl-2-like protein 1, sequence (Q07817 whole entry): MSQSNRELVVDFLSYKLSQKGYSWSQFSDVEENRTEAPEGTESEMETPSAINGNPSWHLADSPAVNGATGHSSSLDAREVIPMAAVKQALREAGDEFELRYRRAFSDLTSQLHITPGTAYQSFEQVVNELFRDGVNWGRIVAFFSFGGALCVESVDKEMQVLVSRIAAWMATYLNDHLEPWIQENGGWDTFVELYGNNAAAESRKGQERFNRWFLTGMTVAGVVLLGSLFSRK
Induced myeloid leukemia cell differentiation protein Mcl-1, sequence (Q07820 whole entry): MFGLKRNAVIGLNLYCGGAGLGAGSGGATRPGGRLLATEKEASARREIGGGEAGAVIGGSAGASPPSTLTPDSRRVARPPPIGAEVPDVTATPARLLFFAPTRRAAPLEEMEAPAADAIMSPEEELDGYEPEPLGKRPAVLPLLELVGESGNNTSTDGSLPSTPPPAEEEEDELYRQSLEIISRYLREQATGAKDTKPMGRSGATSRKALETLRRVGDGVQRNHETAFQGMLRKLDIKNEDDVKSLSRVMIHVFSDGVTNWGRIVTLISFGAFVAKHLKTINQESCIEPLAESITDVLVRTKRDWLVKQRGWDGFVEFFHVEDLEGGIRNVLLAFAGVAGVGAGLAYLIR

With `COc1ccc2c(c1)c(CC(=O)N[C@@H](Cc1ccc(OCc3ccc(Br)cc3)cc1)C(=O)NS(=O)(=O)c1ccc(Cl)c([N+](=O)[O-])c1)c(C)n2C(=O)c1ccc(Cl)cc1` as the molecule, how does the Ki [1] read?
Its Ki is 0.44 µM.

And the Ki (Bcl-2-like protein 1)?
The Ki was “Not Active”.

And the Ki [2]?
Its Ki is 0.44 µM.

What about the IC50 (PC-3) of the same molecule?
The IC50 was 25.8 µM.

And the IC50 (Jurkat [3])?
Its IC50 is 24.7 µM.

What about the IC50 (K562) of the same molecule?
Its IC50 is 35.9 µM.

What about the Ratio Ki [4] of the same molecule?
The Ratio Ki was 2 to 3.

What about the Ratio Ki [5] of the same molecule?
Its Ratio Ki is 5 to 6.

What about the “Ratio IC50” value (Jurkat [6]) of the same molecule?
Its value is 2.

And the Activity (Jurkat [7])?
The Activity was 56.3%.

What about the Activity (Jurkat [8]) of the same molecule?
The Activity was 21.8%.

What about the Activity (Jurkat [9]) of the same molecule?
Its Activity is 21.3%.

What about the Activity (Jurkat [10]) of the same molecule?
The Activity was 0.51%.

And the Activity (Jurkat [11])?
The Activity was 42.3%.

What about the Activity (Jurkat [12]) of the same molecule?
Its Activity is 27.5%.

And the Activity (Jurkat [13])?
Its Activity is 29.3%.

And the Activity (Jurkat [14])?
Its Activity is 0.81%.

And the Activity (Jurkat [15])?
The Activity was “Dose-dependent effect”.

Reference: ChEMBL document CHEMBL4340551, “Design, synthesis and preliminary bioactivity studies of indomethacin derivatives as Bcl-2/Mcl-1 dual inhibitors” (Bioorg Med Chem, 2019)
